EBNA-1 inhibitor = blocks EBNA-1 binding to DNA | 300,000 tested, 0.34% active | inhibition, % at 14.8 µM | EBNA-1 DNA binding, fluorescence polarization; in the data active = inhibition above about 28%
HCV NS3 hel inh = HCV NS3 helicase inhibition; NS3 helicase DNA unwinding, Cy5 molecular beacon fluorescence; inhibition, % at 10.9 µM; 290,000 tested, 0.56% active;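 active = inhibition above the mean of all tested compounds plus 3 SD, set per campaign, cut at about 35% in these data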;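 note: 0% = DMSO wells and 100% = thioflavine S control wells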
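Measured by: Cy5 fluorescence, 0 and 60 min reads / Assay system: NS3 helicase fragment of HCV / Control set: low DMSO, high thioflavine S at 110 µM / Times: 1 h reaction at 25 °C, ATP-initiated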
ZTA counter = ZTA (EBV) inhibition in EBNA-1 counter-screen. inhibition, % at 11 µM. 320,000 tested, 0.15% active. ZTA-DNA binding, fluorescence polarization. AID 2234. P03206; in the data active = inhibition above about 33%
EBV gp42 block = EBV gp42 inhibition. 220,000 tested, 0.42% active. Q1HVG2. Fluorescence polarization binding assay, mP read-out. inhibition, % (tested at 21.74 µM); in the data active = inhibition above about 50%
Target sequence (Q1HVG2 whole entry, looked up): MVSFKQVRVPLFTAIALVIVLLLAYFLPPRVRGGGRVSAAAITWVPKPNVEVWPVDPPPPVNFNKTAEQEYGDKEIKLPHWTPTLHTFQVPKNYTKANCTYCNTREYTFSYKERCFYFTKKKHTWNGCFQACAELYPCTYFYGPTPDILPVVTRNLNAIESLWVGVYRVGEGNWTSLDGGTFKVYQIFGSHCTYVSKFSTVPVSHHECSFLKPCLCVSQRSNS
core dimer inh = HCV core protein dimerization inhibition | inhibition, % at 5 µM | TR-FRET GST/Flag-core106 dimerization, 1536-well | 300,000 tested, 0.33% active | AID 1899;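 active = inhibition above the mean of all tested compounds plus 3 SD, set per screening campaign, cut at about 45% in these data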
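Assay system: GST-tagged and Flag-tagged HCV core protein residues 1-106 / Times: compound-protein-antibody incubation 4 h at 22.5 °C / Signal: time-resolved FRET, ex 340 nm, em 617 and 671 nm / Evaluation: % inhibition based on acceptor/donor emission ratio / Benchmarks: wells lacking GST-core106 and wells with excess unlabelled core106 / Repeats: singlicate, one well per compound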
GPR7 antagonist = human neuropeptides B/W receptor 1 antagonism; GPR7-expressing cells, fluorescence antagonist assay; inhibition, % at 4.4 µM; 290,000 tested, 1.1% active; AID 1861; in the data active = inhibition above about 16%, passing the limit was not always enough;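 note: cells stimulated with the agonist NPW; 0% = agonist with vehicle and 100% = vehicle without agonist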
Target sequence (P48145 whole entry, looked up): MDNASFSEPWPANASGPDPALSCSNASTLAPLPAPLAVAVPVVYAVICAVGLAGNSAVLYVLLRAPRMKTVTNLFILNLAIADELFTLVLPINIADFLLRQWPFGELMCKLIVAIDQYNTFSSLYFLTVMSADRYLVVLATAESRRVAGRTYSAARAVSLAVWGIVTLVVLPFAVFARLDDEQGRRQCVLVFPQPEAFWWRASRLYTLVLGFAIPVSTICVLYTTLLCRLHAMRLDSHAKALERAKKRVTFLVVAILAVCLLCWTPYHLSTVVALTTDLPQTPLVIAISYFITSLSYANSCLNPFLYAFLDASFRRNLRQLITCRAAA
GPR7 antag cf = confirmation of human GPR7 antagonists. shares compounds with GPR7 antagonist. GPR7-expressing cells, calcium fluorescence antagonist mode. inhibition, % at 4.4 µM. 2,400 tested, 52% active. AID 1952; in the data active = inhibition above about 24%;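 note: stimulated with the GPR7 agonist NPW; 0% = agonist plus vehicle and 100% = vehicle alone without agonist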
MCHR1 antag = antagonizes human MCHR1, a GPR7 antagonist counter-screen; shares compounds with GPR7 antagonist; MCHR1-expressing cells, fluorescence antagonist assay; AID 2148; inhibition, % at 4.4 µM; 2,400 tested, 62% active; in the data active = inhibition above about 22%;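 note: 0% = vehicle with agonist and 100% = vehicle without agonist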
Active calls of the source: *; . = not tested or not shown. Only some compounds are listed: those with a hit (about 2.3% of all), similar ones and a draw of the others.

SMILES | EBNA-1 inhibitor | HCV NS3 hel inh | ZTA counter | EBV gp42 block | core dimer inh | GPR7 antagonist | GPR7 antag cf | MCHR1 antag
COc1ccc(-c2cc(C)no2)cc1S(=O)(=O)NCC(C)c1ccccc1 (centres undefined) | 6 | -16 | 1 | . | 5 | 4 | . | .
O=C(COC(=O)c1ccc(Cl)nc1)Nc1ccc2c(c1)OCO2 | 0 | -4 | -1 | 11 | 3 | -5 | . | .
COc1cccc(N=Cc2c(O)c3ccccc3oc2=O)c1 | 0 | 23 | -14 | . | 1 | 28* | -4 | 31*
CCCOC(=O)c1cc(NC(=O)/C=C/c2ccccc2)ccc1O | -1 | 0 | 1 | 6 | 6 | -13 | . | .
Cc1cccc(NC(=O)C2(c3ccc([N+](=O)[O-])cc3)CCCC2)c1 | -7 | -6 | -9 | -5 | 7 | 33* | 36* | 36*
CSc1ccccc1OCc1cc(C(=O)N2CCC(Oc3cccnc3)CC2)no1 | 3 | -13 | -3 | . | 5 | 28* | 14 | 47*
O=C(O)C1CCCN1S(=O)(=O)c1cccc2nsnc12 (centres undefined) | 7 | -10 | -21 | -6 | 1 | 6 | . | .
CCc1cccc(CC)c1NC(=O)NC1CCCCC1 | 9 | 0 | -15 | -3 | -8 | 3 | . | .
O=C(CN1CCN(S(=O)(=O)c2cccc(F)c2)CC1)NCC1(N2CCOCC2)CCCCC1 | . | . | -2 | . | . | . | . | .
CCOC(=O)C1(Cc2cccc(Cl)c2)CCCN(C(=O)CCSC)C1 (centres undefined) | -4 | -5 | -5 | . | 4 | 29* | 7 | 12
Cc1cnc(CNC(=O)c2ccc3oc(Cc4ccc(Cl)cc4)nc3c2)cn1 | 3 | 16 | 6 | . | -12 | 23* | 23 | 20
CN(C)c1ccc(CNCCC(Cc2ccccc2)c2ccco2)cc1 (centres undefined) | -5 | -55 | -15 | -4 | -6 | 11 | . | .
CCOC(=O)C1(CCCc2ccccc2)CCN(C(=O)c2cnn(CC)c2)CC1 | -7 | -3 | -8 | -13 | 4 | -8 | . | .
Cc1ccc(N=Cc2cc(Cc3ccccc3Cl)cc([N+](=O)[O-])c2O)c(O)c1 | 8 | 14 | 7 | -2 | 15 | -15 | . | .
CCOC(=O)C1CCN(S(=O)(=O)c2c(Cl)ccc3nonc23)CC1 | 4 | 9 | 6 | . | -10 | 44* | 56* | 46*
CCCCCc1ccc(-c2cn(Cc3ccc([N+](=O)[O-])cc3)nn2)cc1 | -8 | -8 | 1 | . | 1 | 33* | 37* | 57*
COc1ccccc1N(CC(=O)NC1CCCC1)C(=O)c1oc(C(C)(C)C)cc1C | 6 | 0 | 7 | -2 | 6 | 44* | 37* | 48*
CN(C)CCCN(C(=O)c1ccc(S(=O)(=O)N(C)C2CCCCC2)cc1)c1nc2ccc(F)cc2s1 | 3 | -33 | 15 | . | 4 | 19 | . | .
Cc1cc(C)nc(NC(=S)Nc2cccc(F)c2)c1 | -3 | -2 | -2 | -12 | 6 | -23 | . | .
CCN1C(=O)/C(=C2/C=CC=CN2C)SC1=S | -13 | -5 | -11 | -16 | -12 | 4 | . | .
CN(C#N)c1nc(Cl)nc(Nc2cccc(Cl)c2)n1 | 17 | -14 | -2 | 14 | -1 | -3 | . | .
CCc1ccc(N=C2NC(=O)CS2)cc1 | 5 | -6 | -13 | . | 11 | -12 | . | .
CCC(=O)OCCNc1cc(SCCC(=O)OC)c2nonc2c1[N+](=O)[O-] | 1 | -3 | 10 | 9 | 13 | -4 | . | .
O=C(O)c1ccc(Cn2cnc3scc(-c4ccccc4)c3c2=O)cc1 | 12 | 6 | 11 | 6 | 1 | -16 | . | .
Cc1noc(C)c1COc1ccccc1C(=O)NCCc1ccc(S(N)(=O)=O)cc1 | 1 | 1 | -15 | . | -7 | -11 | . | .
SMILES | EBNA-1 inhibitor | HCV NS3 hel inh | ZTA counter | EBV gp42 block | core dimer inh | GPR7 antagonist | GPR7 antag cf | MCHR1 antag
COc1ccc(NC(=O)COc2ccc(N(C)S(=O)(=O)c3ccc(C)cc3)cc2)cc1 | 10 | -3 | 7 | -4 | -2 | -4 | . | .
CC(=O)c1ccc(OCC(O)COc2ccc(C(C)=O)cc2)cc1 | 9 | 6 | -7 | -20 | -1 | 5 | . | .
O=[N+]([O-])c1ccc(N2CCN(C(=S)NCc3ccc(Cl)cc3)CC2)cc1 | -3 | -9 | 2 | -24 | 3 | 51* | 81* | 87*
CN(C)CCNS(=O)(=O)c1ccc(N2CCN(c3ccc(F)cc3)CC2)c([N+](=O)[O-])c1 | -13 | -79 | -3 | -23 | -12 | 23* | 36* | 32*
N#C/C(=C\c1ccc(-c2cccc(C(F)(F)F)c2)o1)C(=O)Nn1cnnc1 | 4 | 18 | -19 | -4 | 0 | -6 | . | .
CCOC(=O)COc1c(Cl)cc(/C=C2\N=C(C)OC2=O)cc1OC | -9 | . | -2 | . | 1 | . | . | .
O=C(Nc1nncs1)C12CC3CC(CC(Cl)(C3)C1)C2 | . | -3 | . | . | . | 10 | . | .
Cc1cccc(OCC(=O)Nc2ccccc2N2CCN(C)CC2)c1 | 7 | 7 | 0 | . | 0 | 31* | 19 | 49*
CCC(C)n1c(SCc2ccc([N+](=O)[O-])cc2)nc2ccsc2c1=O (centres undefined) | 1 | -13 | 0 | 3 | 1 | 25* | 23 | 44*
COc1ccc(OC)c(S(=O)(=O)N2CCC(C(=O)NC3CCCCCC3)CC2)c1 | -13 | 22 | 1 | . | 0 | 26* | -3 | 12
Cc1ccc(-n2nnnc2SCC(=O)c2c(N)n(C3CC3)c(=O)[nH]c2=O)cc1C | . | . | -26 | . | . | . | . | .
Cc1ccc(-n2c(SCC3CNC(=O)O3)nnc2-c2ccccc2)cc1C (centres undefined) | 1 | 5 | 1 | -3 | 8 | -8 | . | .
N=C(N)SCc1cn(-c2ccccc2)nc1-c1ccc(Br)cc1 | . | -53 | . | -3 | . | 26* | 63* | 89*
COC(=O)c1ccc2c(=O)n(-c3ccccc3F)c(=S)[nH]c2c1 | -7 | 2 | -11 | 5 | -3 | 3 | . | .
COCCN(C(=O)c1csnn1)C(C(=O)NC1CCCC1)c1ccccc1 (centres undefined) | -4 | 15 | 2 | . | -17 | 44* | 1 | -6
CC12CCC(C(=O)O)(c3nc4cc([N+](=O)[O-])ccc4nc31)C2(C)C (centres undefined) | 5 | -6 | 8 | 1 | 3 | -15 | . | .
CC(=O)c1ccc(N2CCN(S(=O)(=O)c3ccc4c5c3CC(=O)N5CC(C)S4)CC2)cc1 (centres undefined) | -15 | 18 | -14 | . | 12 | 25* | 11 | 41*

Assay outcomes from PubChem BioAssay.
